Bioassay records as filed in PubChem.
A selection: hits, their analogues and other compounds. The true share with any hit is near 4.2%.
WT yeast gro inh: growth inhibition of WT strain, primary screen, mitochondrial fusion inhibitor project, WT and mutant strains, chemical genetic; mitochondrial fusion phenotypic screen; inhibition, % at 10 µM; 190,000 tested, 2.1% active; AID 1362, 2008; in the data active = inhibition above about 58%; tested in S. cerevisiae
Cl transport mod: KCC2 cotransporter modulators, thallium flux, primary screen, cell-based, HEK293 KCC2, FluoZin-2 fluorescence, MLSMR; Solute carrier family 12 member 5 (Homo sapiens), Q9H2X9; KCC2 cells, thallium flux FluoZin-2 fluorescence; B-score of Tl+ flux slope (higher = more flux/activation; lower = inhibition) at 10 µM; 190,000 tested, 2.2% active; AID 1456, 2008;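 active = thallium flux slope and its plate-corrected score both differing from the plate sample mean at a set confidence after two filtering rounds, in either direction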;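 also: slope of fluorescence scaled to starting intensity during 10 to 20 s after thallium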
Target sequence (Q9H2X9 whole entry, looked up): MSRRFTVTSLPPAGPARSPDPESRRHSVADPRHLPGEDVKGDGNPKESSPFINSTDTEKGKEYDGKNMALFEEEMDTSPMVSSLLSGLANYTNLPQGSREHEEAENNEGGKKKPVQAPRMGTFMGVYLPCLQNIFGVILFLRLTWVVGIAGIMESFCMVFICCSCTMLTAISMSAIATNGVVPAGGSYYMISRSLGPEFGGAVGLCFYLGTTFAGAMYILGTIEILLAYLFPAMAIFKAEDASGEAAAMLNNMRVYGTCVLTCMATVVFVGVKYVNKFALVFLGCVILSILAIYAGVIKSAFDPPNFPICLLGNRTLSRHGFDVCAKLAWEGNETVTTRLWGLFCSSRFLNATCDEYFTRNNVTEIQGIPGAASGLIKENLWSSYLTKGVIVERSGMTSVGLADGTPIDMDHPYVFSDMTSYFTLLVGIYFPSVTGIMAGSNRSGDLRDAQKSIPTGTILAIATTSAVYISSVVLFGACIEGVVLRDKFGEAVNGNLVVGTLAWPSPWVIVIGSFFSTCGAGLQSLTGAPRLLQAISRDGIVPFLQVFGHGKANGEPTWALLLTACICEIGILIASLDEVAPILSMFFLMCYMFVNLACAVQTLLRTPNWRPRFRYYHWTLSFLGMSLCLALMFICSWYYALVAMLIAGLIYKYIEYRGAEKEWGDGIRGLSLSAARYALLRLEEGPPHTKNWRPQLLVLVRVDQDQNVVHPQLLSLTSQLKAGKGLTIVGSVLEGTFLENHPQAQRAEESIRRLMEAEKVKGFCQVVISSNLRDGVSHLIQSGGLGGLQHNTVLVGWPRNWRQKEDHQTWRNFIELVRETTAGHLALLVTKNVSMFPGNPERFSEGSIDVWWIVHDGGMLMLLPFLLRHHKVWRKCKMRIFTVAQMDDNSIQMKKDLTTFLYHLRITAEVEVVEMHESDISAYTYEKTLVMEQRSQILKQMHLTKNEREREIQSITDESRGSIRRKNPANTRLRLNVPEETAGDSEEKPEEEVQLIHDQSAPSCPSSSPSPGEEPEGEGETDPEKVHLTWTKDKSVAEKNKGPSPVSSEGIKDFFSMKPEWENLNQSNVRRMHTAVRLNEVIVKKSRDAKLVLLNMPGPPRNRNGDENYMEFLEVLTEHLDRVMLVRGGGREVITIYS
Autophagy mod: autophagy modulators in MEF cells, primary screen, imaging, high-content, MEF GFP-LC3. calls only at 10 µM (by protocol). MEF GFP-LC3 puncta imaging; test concentration mostly 10 µM. 190,000 tested, 0.98% active;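 active = percentage of spot-positive cells more than 3 SD above its plate mean, without a fluorescence outlier flag or 80% toxicity; inconclusive = no clear call, values can overlap the other calls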;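 also: spot-positive cell cutoff set from DMSO-treated cells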
Ins promoter up: insulin promoter activators in MIN6 cells, imaging, high-content screening, mouse beta cells; MIN6 insulin promoter-GFP reporter; active compounds read high; z-score at 5 µM; 190,000 tested, 0.3% active;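 active = z-score above 3 at 5 µM with at least 500 cells counted in the well; inconclusive = wells under 500 cells, flagged as cytotoxic or low count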
Rad51 HR inh: human RAD51 strand exchange inhibitors, primary screen, biochemical, fluorescence. DNA repair protein RAD51 homolog 1 (Homo sapiens), Q06609. inhibition, % at 10 µM. 200,000 tested, 0.085% active. hRad51 DNA strand exchange, fluorescence dequenching;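 active = inhibition above 40% at the single screening dose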;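 also: 0% = DMSO control wells and 100% = blanks with heterologous ssDNA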
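Material: Human Rad51 nucleoprotein filaments preassembled on unlabelled ssDNA | Also added: Labelled 47-mer dsDNA for strand exchange | Dosing: Single dose, 10 µM final compound | Schedule: 30-min compound preincubation and 15-min exchange, both room temperature | Technique: Fluorescence dequenching at 485/520 nm | Measure: Percent inhibition relative to plate controls and blanks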
SKKanGAS inh: S. pyogenes SKKanGAS growth inhibitors in kanamycin, primary screen, streptokinase expression inhibitor project, SKKanGAS strain, BacTiter-Glo luminescence; 6 h; inhibition, % at 7.5 µM; 300,000 tested, 1.3% active;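 active = mean replicate score, as percent of positive control median, at least 50; inconclusive = mean below 50 but one replicate at or above 50; inactive = mean and every replicate below 50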;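 also: strain carries kanamycin resistance gene driven by streptokinase promoter and grows in 40 µg/ml kanamycin; loss of luminescence reflects streptokinase promoter inhibition or plain growth inhibition; 0% = median of DMSO wells and 100% = positive control at its reference dose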
The depositor's hits bear a star.

For COc1ccc(NC(=O)/C=C/c2cc(Br)ccc2OC)cc1 the results were WT yeast gro inh -19, Cl transport mod 0.48, Autophagy mod inactive, Ins promoter up -0.89, Rad51 HR inh -2 and SKKanGAS inh -4.
`c1ccc(CN2CCN(c3nc4ccccc4c4ccccc34)CC2)cc1` gave WT yeast gro inh 30, Cl transport mod 0.0018, Autophagy mod inactive, Rad51 HR inh 2 and SKKanGAS inh 76*.
For COc1ccc(C2/C(=C(\O)c3ccc4c(c3)CC(C)O4)C(=O)C(=O)N2Cc2cccnc2)c(OC)c1 (stereo not drawn) the results were SKKanGAS inh 3.
Screening COc1ccccc1N1CCN(C(=O)c2oc3cc(C)cc(C)c3c2C)CC1 returned WT yeast gro inh 76*, Cl transport mod -0.11, Autophagy mod inactive, Rad51 HR inh 2 and SKKanGAS inh 10.
`Cc1c(C(=O)N/N=C/c2cccs2)nc2ccccn12` gave WT yeast gro inh -2, Cl transport mod -0.13, Autophagy mod inactive, Ins promoter up 0.11, Rad51 HR inh -6 and SKKanGAS inh 0.
For CC(=O)Oc1ccc2c(=O)c(Oc3ccccc3)coc2c1OC(C)=O the results were WT yeast gro inh 3, Cl transport mod -0.35, Autophagy mod active, Ins promoter up -0.37, Rad51 HR inh 0 and SKKanGAS inh 8.
For O=C(O)c1cccc2c1C(=O)c1ccccc1C2=O the results were WT yeast gro inh -15, Cl transport mod -0.64, Autophagy mod active, Ins promoter up 1.1, Rad51 HR inh -1 and SKKanGAS inh 0.
Screening Cc1cccc(NC(=O)CCNS(=O)(=O)c2ccc3[nH]c(=O)oc3c2)c1 returned SKKanGAS inh -1.
For CCCCN1C(=O)C2(NNc3ccccc3O2)c2ccccc21 (stereo not drawn) the results were WT yeast gro inh 26, Cl transport mod 0.22, Autophagy mod inactive, Rad51 HR inh -45 and SKKanGAS inh 11.
Screening CCOc1ccc2c(c1)C(c1ccc(C)o1)=NNC(c1ccncc1)=N2 returned WT yeast gro inh -11, Cl transport mod 0.78, Autophagy mod active, Ins promoter up 0.06, Rad51 HR inh -2 and SKKanGAS inh -1.
Cc1ccc(C)c(NC(=S)NC2CC3CCC(C2)N3Cc2ccco2)c1 (stereo not drawn) was read as WT yeast gro inh 5, Cl transport mod -0.68, Autophagy mod inactive, Ins promoter up 0.78, Rad51 HR inh 4 and SKKanGAS inh -1.
Screening CCCCCCSc1ccc([C@H]2N[C@@](C)(C(=O)OC)[C@H]3C(=O)N(CC)C(=O)[C@@H]23)cc1 returned SKKanGAS inh 7.
Screening Cc1ccc(C23CC4CC(CC(NC(=O)NCCN(C)C)(C4)C2)C3)cc1 returned WT yeast gro inh -3, Cl transport mod 0.5, Autophagy mod inactive, Ins promoter up 0.5, Rad51 HR inh -6 and SKKanGAS inh 2.
Cc1ccc(N2C(N)=C(C#N)C(c3cc(CN4CCOCC4)cs3)C3=C2CC(C)(C)CC3=O)cc1 (stereo not drawn) was read as WT yeast gro inh 0, Cl transport mod 0.13, Autophagy mod inactive, Ins promoter up -0.42, Rad51 HR inh 12 and SKKanGAS inh 0.
For COc1ccc(/C=c2\s/c(=C/C(=O)c3ccc(C)cc3)[nH]c2=O)cc1OC the results were WT yeast gro inh -6, Cl transport mod 0.62, Autophagy mod inactive, Ins promoter up 2.8, Rad51 HR inh -70 and SKKanGAS inh 62*.
CCOc1ccc(C(=O)C(C)OC(=O)c2nc(Cl)ccc2Cl)cc1 (stereo not drawn) was read as SKKanGAS inh 7.
`CC(C)(O)c1[nH]c2cc(F)ccc2c1C(C)(C)O` gave SKKanGAS inh 90*.
For COc1ccccc1NC(=O)C(=O)N/N=C(\C)CC(=O)Nc1ccccc1C(F)(F)F the results were SKKanGAS inh 1.
CCN1/C(=C/c2ccc3cc(C)ccc3[n+]2CC)Sc2cc(C)c(C)cc21 was read as WT yeast gro inh 92*, Cl transport mod -0.18, Autophagy mod active, Ins promoter up inconclusive and Rad51 HR inh -220.
COc1cccc(-c2cc3nc(-c4ccccc4)cc(N4CCCC(O)C4)n3n2)c1 (stereo not drawn) was read as WT yeast gro inh 69*, Cl transport mod 0.4, Autophagy mod inactive, Ins promoter up -1.7, Rad51 HR inh 3 and SKKanGAS inh 49.
`CCC(=O)c1c[nH]c(C(=O)NCc2ccco2)c1` gave WT yeast gro inh 0, Autophagy mod inactive, Ins promoter up 0.39, Rad51 HR inh 10 and SKKanGAS inh 7.
Screening O=C(O)CSCC(=O)N(Cc1ccccc1)c1nc(-c2ccccc2)c(-c2ccccc2)s1 returned SKKanGAS inh 94*.
`CCOc1ccccc1NC(=O)NC(=O)N(C)S(=O)(=O)c1ccc(C)cc1` gave WT yeast gro inh 62*, Cl transport mod -0.46, Autophagy mod inactive, Ins promoter up -0.21, Rad51 HR inh 12 and SKKanGAS inh -7.
Screening Cc1cc(S(=O)(=O)N2CCCC(N3CCOCC3)C2)c(C)cc1Cl (stereo not drawn) returned SKKanGAS inh 10.
`CCOC(=O)N/N=C(\C)c1ccccc1OC(F)F` gave WT yeast gro inh -14, Cl transport mod 0.24, Autophagy mod inactive, Ins promoter up 0.57 and SKKanGAS inh -4.
COc1cc2c(cc1NC(=O)c1cccc(Br)c1)CCCC2 was read as WT yeast gro inh 73*, Cl transport mod -0.19, Autophagy mod inactive, Ins promoter up -0.91 and SKKanGAS inh 12.
`CC[C@@H](C)[C@H](CN[C@H](CNC)C(C)C)NC[C@@H](C)c1ccc(CC(C)C)cc1` gave SKKanGAS inh 64*.
`CC(=O)Nc1ccc(S(=O)(=O)Oc2cccc(/C=N/N=C3/NC(=O)C(CC(=O)O)S3)c2)cc1` (stereo not drawn) gave WT yeast gro inh -2, Cl transport mod -0.16, Autophagy mod inactive, Ins promoter up 0.24, Rad51 HR inh 1 and SKKanGAS inh 1.
For CCC(Cc1ccccc1)NC(=O)CCc1ccccc1 (stereo not drawn) the results were SKKanGAS inh 3.
Screening C=CCC(c1ccccc1)N(C(C)=O)c1ccco1 (stereo not drawn) returned WT yeast gro inh 2, Cl transport mod -0.48, Autophagy mod inactive, Ins promoter up 3.6*, Rad51 HR inh -1 and SKKanGAS inh 6.
For Fc1ccc(NC(=S)Nc2ccccc2OC(F)F)cc1Cl the results were WT yeast gro inh 62*, Cl transport mod 1.6, Autophagy mod inactive, Ins promoter up -0.28, Rad51 HR inh -2 and SKKanGAS inh 3.
